Data set [1] can be described thus: melting temperature; fluorescence melt of hairpins on a sequencing array, two-state fit, raised by 9.35 °C to match UV melts. Conditions: sodium 0.088 M. The method, boiled down:
(§1)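 Cy3 fluorescence of library hairpins on a sequenced MiSeq flow cell, with annealed Cy3 and quencher oligos, was imaged in 50 mM Na-HEPES pH 8.0, 25 mM NaCl in 2.5 °C steps up to 60 °C. Signals were normalised to pre-quench Cy3 and to control variants. Melting temperature and folding enthalpy came from bootstrapped two-state fits, inverse-variance combined over four replicates. Fitted temperatures were raised by 9.35 °C to match UV melts.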

Data set [2] is described as follows: folding enthalpy; higher = less favourable; fluorescence melt of hairpins on a sequencing array, two-state fit. As to conditions: sodium 0.088 M. The method, boiled down:
as §1

Turning to GGTGGATCGAAAGATACC (((..(((....)))))), the Tm in data set [1] was determined as 35.6 °C. Further, the folding enthalpy in data set [2] is -18.4 kcal/mol.

For GGTGGCGAAAGCCCAACC ((((((....)))..))), the Tm in data set [1] is 42 °C. For the same sequence, the folding enthalpy in data set [2] is -14.8 kcal/mol.

GGTGGCGAAAGCCCCACC ((((((....)))..))): the Tm in data set [1] worked out at 49.8 °C. Besides, the folding enthalpy in data set [2] was -11.1 kcal/mol.

Regarding GGTGGCGAAAGCCTGACC ((((((....)))..))), in data set [1], the Tm came out at 41.9 °C. Moreover, the folding enthalpy in data set [2] was -14.2 kcal/mol.

Regarding GGTGGCGGAAACGTCACC ((((.((....)).)))), the Tm in data set [1] came out at 63.3 °C. For the same sequence, the folding enthalpy in data set [2] is -48.2 kcal/mol.

Turning to GGTGGCGGAAACGTCGCC ((.(.((....)).).)), in data set [1], the Tm amounted to 54.2 °C. Also, in data set [2], the folding enthalpy was -39.9 kcal/mol.

GGTGGGACGAAAGTCACC (((..(((....)))))): the Tm in data set [1] was determined as 47 °C. For the same sequence, the folding enthalpy in data set [2] is -14.4 kcal/mol.

In the case of GGTGGGCGAAAGCCAACC (((.(((....))).))), the Tm in data set [1] came out at 64.1 °C. In data set [2], the folding enthalpy was -28.7 kcal/mol.

As for GGTGGGCGAAAGCCACC (((.(((....)))))), the Tm in data set [1] was 66.1 °C. Besides, the folding enthalpy in data set [2] is -21.3 kcal/mol.

For GGTGGGGCGAAAGCCACC (((..(((....)))))), the Tm in data set [1] was found to be 54.5 °C. In addition, the folding enthalpy in data set [2] is -12.3 kcal/mol.

Consider GGTGGGGGAAACCCCATC (.(((((....))))).), for which the Tm in data set [1] was 51.3 °C. The folding enthalpy in data set [2] is -24.2 kcal/mol.

Turning to GGTGGTCGAAAGACGACC (((.(((....))).))), the Tm in data set [1] was 56.8 °C. In addition, the folding enthalpy in data set [2] was -38 kcal/mol.

For the sequence GGTGGTGGAAACACCATC (.(((((....))))).), the Tm in data set [1] is 56.2 °C. The folding enthalpy in data set [2] is -26.2 kcal/mol.

With GGTGGTGGAAACACCGTC (..((((....))))..), the Tm in data set [1] is 55.5 °C. Besides, in data set [2], the folding enthalpy is -22.8 kcal/mol.

As to GGTGTAACGAAAGTTACC (((..(((....)))))), the Tm in data set [1] is 42.9 °C. Also, the folding enthalpy in data set [2] was -14.3 kcal/mol.

As for GGTGTACGAAAGTAAACC (((.(((....))).))), in data set [1], the Tm amounted to 48.6 °C. In addition, the folding enthalpy in data set [2] was -24.9 kcal/mol.

As for GGTGTACGAAAGTAGACC (((.(((....))).))), the Tm in data set [1] came to 52.2 °C. The folding enthalpy in data set [2] is -38.3 kcal/mol.

Consider GGTGTAGCGAAAGCTACC (((..(((....)))))), for which the Tm in data set [1] was determined as 49.1 °C. The folding enthalpy in data set [2] was -9.3 kcal/mol.

Turning to GGTGTAGGAAACCACACC (((((.(....).))))), the Tm in data set [1] is 47.4 °C. Further, the folding enthalpy in data set [2] is -32.9 kcal/mol.

Regarding GGTGTAGGAAACTACGCC ((.((((....)))).)), in data set [1], the Tm came out at 52.3 °C. In addition, the folding enthalpy in data set [2] was -43.2 kcal/mol.

Take GGTGTAGGAAACTATACC (((.(((....))).))): the Tm in data set [1] was found to be 42.4 °C. In addition, the folding enthalpy in data set [2] is -32 kcal/mol.

On to GGTGTCGAAAGACAGACC ((((((....)))..))), for which the Tm in data set [1] was determined as 44 °C. Also, the folding enthalpy in data set [2] is -15.1 kcal/mol.

With GGTGTCGAAAGACGACC ((((((....))).))), the Tm in data set [1] turned out to be 52.6 °C. The folding enthalpy in data set [2] was -19.9 kcal/mol.

For GGTGTCGAAAGACTCACC ((((((....)))..))), the Tm in data set [1] turned out to be 39.1 °C. In addition, the folding enthalpy in data set [2] is -17.6 kcal/mol.

On to GGTGTCGGAAACGGCACC ((((.((....)).)))), for which the Tm in data set [1] amounted to 64.7 °C. In addition, the folding enthalpy in data set [2] is -46.5 kcal/mol.

With GGTGTGGGAAACCACATC (.(((((....))))).), in data set [1], the Tm amounted to 51.2 °C. In data set [2], the folding enthalpy is -21.1 kcal/mol.

Regarding GGTGTGGGAAACCACGCC ((.((((....)))).)), the Tm in data set [1] came to 60.5 °C. The folding enthalpy in data set [2] is -27.4 kcal/mol.

For GGTGTGGGAAACCACGTC (..((((....))))..), the Tm in data set [1] came out at 39.3 °C. Besides, in data set [2], the folding enthalpy was -13 kcal/mol.

For the sequence GGTGTGGGAAACCATGCC ((..(((....)))..)), the Tm in data set [1] is 45.5 °C. For the same sequence, the folding enthalpy in data set [2] is -30.7 kcal/mol.

On to GGTGTGGGAAACCGCATC (.((.((....)).)).), for which the Tm in data set [1] was 41.9 °C. Further, in data set [2], the folding enthalpy is -23.7 kcal/mol.

Take GGTGTTGCGAAAGCAACC (((..(((....)))))): the Tm in data set [1] was determined as 49.5 °C. Further, the folding enthalpy in data set [2] was -8.2 kcal/mol.

In the case of GGTGTTGGAAACAATACC (((.(((....))).))), in data set [1], the Tm was determined as 47.4 °C. Further, in data set [2], the folding enthalpy is -39.7 kcal/mol.

For the sequence GGTGTTGGAAACAGCATC (.((.((....)).)).), the Tm in data set [1] worked out at 46.5 °C. In data set [2], the folding enthalpy is -17.7 kcal/mol.

Consider GGTGTTGGAAACGACACC (((((.(....).))))), for which, in data set [1], the Tm amounted to 54.3 °C. The folding enthalpy in data set [2] was -50.3 kcal/mol.

In the case of GGTTAACCGAAAGGTACC (((..(((....)))))), the Tm in data set [1] worked out at 38 °C. The folding enthalpy in data set [2] was -17.4 kcal/mol.

For the sequence GGTTAACGAAAGTTTACC (((.(((....))).))), in data set [1], the Tm stood at 45.2 °C. In data set [2], the folding enthalpy is -33.3 kcal/mol.

GGTTAATCGAAAGATACC (((..(((....)))))): in data set [1], the Tm was found to be 29.2 °C. Further, the folding enthalpy in data set [2] was -17.1 kcal/mol.

Turning to GGTTACCGAAAGGTCACC (((.(((....))).))), in data set [1], the Tm is 49.1 °C. Besides, in data set [2], the folding enthalpy was -27.7 kcal/mol.

For GGTTACGAAAGTAAAACC ((((((....)))..))), the Tm in data set [1] came out at 36.6 °C. Moreover, the folding enthalpy in data set [2] was -24.3 kcal/mol.

As to GGTTACGAAAGTAACACC ((((((....)))..))), the Tm in data set [1] is 44.6 °C. Moreover, in data set [2], the folding enthalpy was -12.7 kcal/mol.

As to GGTTACGAAAGTAGCACC ((((((....)))..))), the Tm in data set [1] was determined as 31.7 °C. Also, the folding enthalpy in data set [2] was -14.5 kcal/mol.

Take GGTTACGGAAACGTAATC (.(((((....))))).): the Tm in data set [1] amounted to 45.5 °C. Besides, the folding enthalpy in data set [2] is -30.5 kcal/mol.

GGTTAGACGAAAGTCACC (((..(((....)))))): the Tm in data set [1] stood at 27 °C. Moreover, the folding enthalpy in data set [2] was -6.17 kcal/mol.

For GGTTAGGCGAAAGCCACC (((..(((....)))))), in data set [1], the Tm was 42.9 °C. The folding enthalpy in data set [2] was -12.5 kcal/mol.

As to GGTTAGGGAAACCTGACC (((.(((....))).))), in data set [1], the Tm is 48 °C. For the same sequence, the folding enthalpy in data set [2] was -33 kcal/mol.

As for GGTTATACGAAAGTAACC (((..(((....)))))), the Tm in data set [1] turned out to be 38.1 °C. In addition, the folding enthalpy in data set [2] is -14.7 kcal/mol.

Consider GGTTCACCGAAAGGTACC (((..(((....)))))), for which the Tm in data set [1] amounted to 32.2 °C. The folding enthalpy in data set [2] is -11.9 kcal/mol.

In the case of GGTTCACGAAAGTGCACC (((.(((....))).))), in data set [1], the Tm is 50.5 °C. Further, the folding enthalpy in data set [2] was -29.7 kcal/mol.

For the sequence GGTTCACGAAAGTGTACC (((.(((....))).))), the Tm in data set [1] was 52.4 °C. Further, in data set [2], the folding enthalpy was -36.4 kcal/mol.

Consider GGTTCAGGAAACCGAACC (((((.(....).))))), for which, in data set [1], the Tm is 47.8 °C. Moreover, the folding enthalpy in data set [2] is -26.5 kcal/mol.

Take GGTTCAGGAAACTGGACC (((.(((....))).))): in data set [1], the Tm stood at 50.7 °C. The folding enthalpy in data set [2] was -44.8 kcal/mol.

In the case of GGTTCCCGAAAGGGCACC (((.(((....))).))), the Tm in data set [1] came out at 51.6 °C. Also, the folding enthalpy in data set [2] is -26.2 kcal/mol.

As for GGTTCCGAAAGGAATACC ((((((....)))..))), the Tm in data set [1] was determined as 41.5 °C. The folding enthalpy in data set [2] was -14.1 kcal/mol.

In the case of GGTTCCGAAAGGACTACC ((((((....)))..))), the Tm in data set [1] stood at 36.1 °C. Besides, the folding enthalpy in data set [2] is -15.3 kcal/mol.

Values taken from the array DNA melting data of Ke et al. (doi:10.1101/2024.01.08.574731).
